Reference: ChEMBL document CHEMBL3352502, “A dual inhibitor of matrix metalloproteinases and a disintegrin and metalloproteinases, [¹⁸F]FB-ML5, as a molecular probe for non-invasive MMP/ADAM-targeted imaging” (Bioorg Med Chem, 2015)
Blank lines part the entries; values can stand above or below the molecule they belong to.

How the values were obtained:
[1] = target: 72 kDa type IV collagenase (Homo sapiens, UniProt P08253); assay: Inhibition of human recombinant MMP2 catalytic domain using Mca-Pro-Leu-Gly-Leu-Dpa-Ala-Arg-NH2 fluorogenic substrate
72 kDa type IV collagenase, sequence (P08253 whole entry, the tested form may be a part): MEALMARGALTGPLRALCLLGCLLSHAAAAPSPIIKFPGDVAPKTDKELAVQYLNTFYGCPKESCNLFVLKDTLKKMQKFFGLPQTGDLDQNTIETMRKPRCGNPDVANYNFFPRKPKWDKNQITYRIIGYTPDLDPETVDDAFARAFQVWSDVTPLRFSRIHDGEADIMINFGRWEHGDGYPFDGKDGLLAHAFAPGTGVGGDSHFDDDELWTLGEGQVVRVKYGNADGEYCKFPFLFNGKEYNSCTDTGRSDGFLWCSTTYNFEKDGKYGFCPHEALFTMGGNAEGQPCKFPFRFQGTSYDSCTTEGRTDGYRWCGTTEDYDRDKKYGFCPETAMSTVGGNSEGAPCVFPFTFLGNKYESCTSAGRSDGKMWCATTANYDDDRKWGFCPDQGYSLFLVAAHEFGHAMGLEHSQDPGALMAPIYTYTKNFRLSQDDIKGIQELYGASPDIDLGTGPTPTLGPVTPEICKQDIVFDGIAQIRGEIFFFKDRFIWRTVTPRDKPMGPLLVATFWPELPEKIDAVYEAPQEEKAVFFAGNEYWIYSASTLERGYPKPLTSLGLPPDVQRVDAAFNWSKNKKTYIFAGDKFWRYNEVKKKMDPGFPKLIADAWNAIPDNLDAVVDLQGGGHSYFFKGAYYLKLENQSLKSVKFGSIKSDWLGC
Method in brief: (§1)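 Recombinant human catalytic domains (MMP-2; MMP-9 lacking fibronectin type II insert and MMP-12, both E. coli-expressed) at 10 ng per well with fluorogenic substrate. Buffer: 50 mM Tris pH 7.4, 0.2 M NaCl, 10 mM CaCl₂, ZnCl₂, 0.05% v/v Brij-35. Fluorescence rise (ex 320/em 440 nm) read for 15 min at 20 °C over inhibitor series up to 1000 nM (or 100 µM). IC50 by sigmoidal fit, triplicate.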

[2] = target: Matrix metalloproteinase-9 (Homo sapiens, UniProt P14780); assay: Inhibition of human recombinant MMP9 catalytic domain using Mca-Pro-Leu-Gly-Leu-Dpa-Ala-Arg-NH2 fluorogenic substrate; method in brief: as §1
Matrix metalloproteinase-9, sequence (P14780 whole entry, the tested form may be a part): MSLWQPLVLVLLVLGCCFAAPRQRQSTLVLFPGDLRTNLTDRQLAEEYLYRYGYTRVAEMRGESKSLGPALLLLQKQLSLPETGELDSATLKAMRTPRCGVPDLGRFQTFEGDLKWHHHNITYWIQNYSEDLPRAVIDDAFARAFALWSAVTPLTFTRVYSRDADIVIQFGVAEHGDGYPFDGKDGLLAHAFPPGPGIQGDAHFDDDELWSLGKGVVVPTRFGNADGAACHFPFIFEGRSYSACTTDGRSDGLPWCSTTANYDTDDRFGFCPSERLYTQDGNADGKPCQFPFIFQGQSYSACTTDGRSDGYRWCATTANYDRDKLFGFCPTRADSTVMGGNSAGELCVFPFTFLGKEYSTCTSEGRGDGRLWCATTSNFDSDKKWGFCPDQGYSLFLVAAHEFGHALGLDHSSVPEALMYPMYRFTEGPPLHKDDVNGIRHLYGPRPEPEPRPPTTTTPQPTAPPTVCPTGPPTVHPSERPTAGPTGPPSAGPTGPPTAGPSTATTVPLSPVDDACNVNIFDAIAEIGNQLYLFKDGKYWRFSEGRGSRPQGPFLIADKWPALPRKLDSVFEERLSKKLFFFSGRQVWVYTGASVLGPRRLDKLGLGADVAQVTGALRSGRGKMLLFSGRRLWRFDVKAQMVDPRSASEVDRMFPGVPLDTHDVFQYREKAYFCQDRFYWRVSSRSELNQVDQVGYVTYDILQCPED

[3] = target: Macrophage metalloelastase (Homo sapiens, UniProt P39900); assay: Inhibition of human recombinant MMP12 catalytic domain Mca-Pro-Leu-Gly-Leu-Dpa-Ala-Arg-NH2 fluorogenic substrate; method in brief: as §1
Macrophage metalloelastase, sequence (P39900 whole entry, the tested form may be a part): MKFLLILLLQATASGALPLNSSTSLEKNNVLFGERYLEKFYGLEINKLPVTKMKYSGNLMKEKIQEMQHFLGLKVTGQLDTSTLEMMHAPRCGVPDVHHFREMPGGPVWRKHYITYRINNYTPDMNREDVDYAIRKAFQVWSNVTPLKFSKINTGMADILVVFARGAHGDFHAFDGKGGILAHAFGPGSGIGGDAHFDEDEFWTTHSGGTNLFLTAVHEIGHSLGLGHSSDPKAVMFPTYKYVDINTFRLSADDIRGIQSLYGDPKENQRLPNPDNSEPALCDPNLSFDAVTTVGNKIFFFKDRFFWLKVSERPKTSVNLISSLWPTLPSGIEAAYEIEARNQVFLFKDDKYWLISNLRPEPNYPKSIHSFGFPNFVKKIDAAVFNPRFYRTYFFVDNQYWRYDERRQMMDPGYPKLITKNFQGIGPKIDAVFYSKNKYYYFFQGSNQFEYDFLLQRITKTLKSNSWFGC

Heart [4] = assay: Drug uptake in HT1080 cells xenografted mouse heart after 90 mins in presence of non-radioactive ML5; assay type: ADME, cell-based, HT-1080; settings: in vivo, 1.5 h
Method in brief: (§2)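 Male BALB/c nu/nu mice, 7–8 weeks old, were given (2–2.5)×10⁶ HT1080 cells s.c. in the right shoulder in Matrigel/EMEM (1:1). They were used 14–21 days later at tumor volume 0.3–0.6 mL. [¹⁸F]FB-ML5 was given alone or co-injected with 2.5 mg/kg ML5. Tissues were weighed and gamma-counted. SUVmean = tissue MBq/g ÷ (injected MBq/body weight g). n = 6 per group, mean ± SD, unpaired t-test.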

[5] = Drug uptake in HT1080 cells xenografted mouse assessed as tumor to plasma ratio after 90 mins in presence of non-radioactive ML5; assay type: ADME, cell-based, HT-1080; settings: tumor and plasma
Method in brief: (§3)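 Same HT1080 subcutaneous xenograft in male BALB/c nude mice. The tracer was co-injected with 2.5 mg/kg non-radioactive ML5 and scanned for 90 min. Organs and plasma were gamma-counted ex vivo at 90 min p.i. The tissue/plasma SUV_mean ratio was calculated. n = 6, mean SD, unpaired two-sided t-test against the group without ML5.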

Tumour [6] = assay: Drug uptake in HT1080 cells xenografted mouse tumor after 90 mins in presence of non-radioactive ML5; assay type: ADME, Neoplasm, HT-1080; settings: in vivo, 1.5 h; method in brief: as §2
[7] = Drug uptake in HT1080 cells xenografted mouse assessed as liver to plasma ratio after 90 mins; assay type: ADME, cell-based, HT-1080; settings: liver and plasma
Method in brief: (§4)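 Male BALB/c nude mice, 7–8 weeks, with (2–2.5)×10⁶ HT1080 cells in Matrigel/EMEM injected subcutaneously into the right shoulder. Tracer injected when tumors reached 0.3–0.6 mL (14–21 days), followed by a 90 min microPET scan. Ex vivo: organs and plasma gamma-counted at 90 min p.i. SUV_mean for each tissue divided by plasma SUV_mean. n = 6, mean SD.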

[8] = Drug uptake in HT1080 cells xenografted mouse assessed as heart to plasma ratio after 90 mins in presence of non-radioactive ML5; assay type: ADME, cell-based, HT-1080; settings: heart and plasma; method in brief: as §3
[9] = Drug uptake in HT1080 cells xenografted mouse assessed as bone to plasma ratio after 90 mins in presence of non-radioactive ML5; assay type: ADME, cell-based, HT-1080; settings: bone and plasma; method in brief: as §3
Liver [10] = assay: Drug uptake in HT1080 cells xenografted mouse liver after 90 mins; assay type: ADME, cell-based, HT-1080; settings: in vivo, 1.5 h; method in brief: as §2
Liver [11] = assay: Drug uptake in HT1080 cells xenografted mouse liver after 90 mins in presence of non-radioactive ML5; assay type: ADME, cell-based, HT-1080; settings: in vivo, 1.5 h; method in brief: as §2
Intestine [12] = assay: Drug uptake in HT1080 cells xenografted mouse large intestine after 90 mins; assay type: ADME, cell-based, HT-1080; settings: in vivo, 1.5 h; method in brief: as §2
Plasma [13] = assay: Drug uptake in HT1080 cells xenografted mouse plasma after 90 mins; assay type: ADME, cell-based, HT-1080; settings: in vivo, 1.5 h; method in brief: as §2
Plasma [14] = assay: Drug uptake in HT1080 cells xenografted mouse plasma assessed as parent compound after 90 mins; assay type: ADME, cell-based, HT-1080; settings: in vivo, 1.5 h
Method in brief: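 Parent fraction in plasma of control HT1080-bearing mice at 90 min p.i. Plasma (250 µL) was deproteinized with 750 µL ACN, centrifuged 3 min at 3000 rpm and filtered (0.22 µm). Analysed by semi-preparative reverse-phase HPLC with radioactivity detection; % intact tracer of total plasma radioactivity, n = 2.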

Bone [15] = assay: Drug uptake in HT1080 cells xenografted mouse bone after 90 mins in presence of non-radioactive ML5; assay type: ADME, cell-based, Bone element, HT-1080; settings: in vivo, 1.5 h; method in brief: as §2
Bone [16] = assay: Drug uptake in HT1080 cells xenografted mouse bone after 90 mins; assay type: ADME, cell-based, Bone element, HT-1080; settings: in vivo, 1.5 h; method in brief: as §2
Tumour [17] = assay: Drug uptake in HT1080 cells xenografted mouse tumor after 90 mins; assay type: ADME, Neoplasm, HT-1080; settings: in vivo, 1.5 h; method in brief: as §2
Heart [18] = assay: Drug uptake in HT1080 cells xenografted mouse heart after 90 mins; assay type: ADME, cell-based, HT-1080; settings: in vivo, 1.5 h; method in brief: as §2
[19] = Octanol-water partition coefficient, log P of the compound; assay type: physicochemical
Method in brief: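 About 5 kBq [¹⁸F]FB-ML5 in saline was mixed with 495 µL PBS pH 7.4 and 500 µL n-octanol. Vortexed 5 min, centrifuged 5 min at 3000 rpm, then 100 µL of each layer gamma-counted. logP = log₁₀(cpm octanol/cpm aqueous), triplicate.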

[20] = Drug uptake in HT1080 cells xenografted mouse assessed as liver to plasma ratio after 90 mins in presence of non-radioactive ML5; assay type: ADME, cell-based, HT-1080; settings: liver and plasma; method in brief: as §3
Plasma [21] = assay: Drug uptake in HT1080 cells xenografted mouse plasma after 90 mins in presence of non-radioactive ML5; assay type: ADME, cell-based, HT-1080; settings: in vivo, 1.5 h; method in brief: as §2
[22] = Drug uptake in HT1080 cells xenografted mouse assessed as heart to plasma ratio after 90 mins; assay type: ADME, cell-based, HT-1080; settings: heart and plasma; method in brief: as §4
Intestine [23] = assay: Drug uptake in HT1080 cells xenografted mouse large intestine after 90 mins in presence of non-radioactive ML5; assay type: ADME, cell-based, HT-1080; settings: in vivo, 1.5 h; method in brief: as §2
[24] = Drug uptake in HT1080 cells xenografted mouse assessed as large intestine to plasma ratio after 90 mins; assay type: ADME, cell-based, HT-1080; settings: large intestine and plasma; method in brief: as §4
[25] = Drug uptake in HT1080 cells xenografted mouse assessed as large intestine to plasma ratio after 90 mins in presence of non-radioactive ML5; assay type: ADME, cell-based, HT-1080; settings: large intestine and plasma; method in brief: as §3
Lung [26] = assay: Drug uptake in HT1080 cells xenografted mouse lung after 90 mins in presence of non-radioactive ML5; assay type: ADME, cell-based, HT-1080; settings: in vivo, 1.5 h; method in brief: as §2
Intestine [27] = assay: Drug uptake in HT1080 cells xenografted mouse small intestine after 90 mins; assay type: ADME, cell-based, HT-1080; settings: in vivo, 1.5 h; method in brief: as §2
[28] = Drug uptake in HT1080 cells xenografted mouse assessed as bone to plasma ratio after 90 mins; assay type: ADME, cell-based, HT-1080; settings: bone and plasma; method in brief: as §4
[29] = Drug uptake in HT1080 cells xenografted mouse assessed as tumor to plasma ratio after 90 mins; assay type: ADME, cell-based, HT-1080; settings: tumor and plasma; method in brief: as §4
Lung [30] = assay: Drug uptake in HT1080 cells xenografted mouse lung after 90 mins; assay type: ADME, cell-based, HT-1080; settings: in vivo, 1.5 h; method in brief: as §2

IC50 [1]: 0.0074 µM
IC50 [2]: 0.0195 µM
IC50 [3]: 0.002 µM
Compound: CC(C)C[C@H](CC(=O)NO)C(=O)N[C@@H](Cc1ccccc1)C(=O)N[C@@H](CCCCN)C(N)=O

IC50 [1]: 0.0125 µM
IC50 [2]: 0.0315 µM
IC50 [3]: 0.138 µM
Compound: CC(C)C[C@H](CC(=O)NO)C(=O)N[C@@H](Cc1ccccc1)C(=O)N[C@@H](CCCCNC(=O)c1ccc(F)cc1)C(N)=O

IC50 [2]: 1.49 µM
Compound: CC(C)C[C@H](CC(=O)NOC(=O)c1ccc(F)cc1)C(=O)N[C@@H](Cc1ccccc1)C(=O)N[C@@H](CCCCNC(=O)c1ccc(F)cc1)C(N)=O

SUV (Heart [4]): 0.043
Kp at 1.5 h [5]: 0.231
SUV (Tumour [6]): 0.041
Kp at 1.5 h [7]: 19.2
Kp at 1.5 h [8]: 0.235
Kp at 1.5 h [9]: 0.09
SUV (Liver [10]): 4.58
SUV (Liver [11]): 2
SUV (Intestine [12]): 1.8
SUV (Plasma [13]): 0.238
Drug uptake (Plasma [14]): 23.2%
SUV (Bone [15]): 0.017
SUV (Bone [16]): 0.041
SUV (Tumour [17]): 0.145
SUV (Heart [18]): 0.111
logP [19]: 1.11
Kp at 1.5 h [20]: 10.9
SUV (Plasma [21]): 0.185
Kp at 1.5 h [22]: 0.482
SUV (Intestine [23]): 2.75
Kp at 1.5 h [24]: 7.83
Kp at 1.5 h [25]: 14.8
SUV (Lung [26]): 0.106
SUV (Intestine [27]): 5.207
Kp at 1.5 h [28]: 0.179
Kp at 1.5 h [29]: 0.597
SUV (Lung [30]): 0.254
Compound: CC(C)C[C@H](CC(=O)NO)C(=O)N[C@@H](Cc1ccccc1)C(=O)N[C@@H](CCCCNC(=O)c1ccc([18F])cc1)C(N)=O
